Our source for the IC50 and pKa values is ChEMBL document CHEMBL1124756, “The discovery of potent nonpeptide angiotensin II receptor antagonists: a new class of potent antihypertensives” (J Med Chem, 1990).

What is called IC50 is the point on the concentration scale where inhibition reaches its midpoint. The term pKa denotes the pH at which an ionisable group is half protonated.

The target in the first series is T1, Angiotensin II receptor (Rattus norvegicus, UniProt P29089+P25095+P35351).
T1 sequence (P29089 whole entry): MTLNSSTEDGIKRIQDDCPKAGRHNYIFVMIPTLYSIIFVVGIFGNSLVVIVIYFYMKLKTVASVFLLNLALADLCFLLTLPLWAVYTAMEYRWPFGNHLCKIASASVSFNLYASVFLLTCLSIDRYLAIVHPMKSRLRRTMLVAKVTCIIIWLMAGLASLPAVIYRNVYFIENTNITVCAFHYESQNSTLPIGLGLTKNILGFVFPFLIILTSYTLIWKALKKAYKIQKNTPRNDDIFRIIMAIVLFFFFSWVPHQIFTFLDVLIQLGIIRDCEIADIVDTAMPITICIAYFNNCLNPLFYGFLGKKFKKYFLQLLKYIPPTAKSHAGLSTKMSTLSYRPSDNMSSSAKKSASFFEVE
T1 sequence (P25095 whole entry): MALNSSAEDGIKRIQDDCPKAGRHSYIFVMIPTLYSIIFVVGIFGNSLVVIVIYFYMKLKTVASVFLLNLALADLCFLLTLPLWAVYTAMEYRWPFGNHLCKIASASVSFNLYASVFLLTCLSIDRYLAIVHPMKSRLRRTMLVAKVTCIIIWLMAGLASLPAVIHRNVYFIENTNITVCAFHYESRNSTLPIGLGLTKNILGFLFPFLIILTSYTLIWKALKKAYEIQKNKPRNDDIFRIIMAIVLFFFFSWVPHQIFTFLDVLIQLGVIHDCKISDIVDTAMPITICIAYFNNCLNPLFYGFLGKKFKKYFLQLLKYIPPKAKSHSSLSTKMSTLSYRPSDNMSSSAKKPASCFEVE
T1 sequence (P35351 whole entry): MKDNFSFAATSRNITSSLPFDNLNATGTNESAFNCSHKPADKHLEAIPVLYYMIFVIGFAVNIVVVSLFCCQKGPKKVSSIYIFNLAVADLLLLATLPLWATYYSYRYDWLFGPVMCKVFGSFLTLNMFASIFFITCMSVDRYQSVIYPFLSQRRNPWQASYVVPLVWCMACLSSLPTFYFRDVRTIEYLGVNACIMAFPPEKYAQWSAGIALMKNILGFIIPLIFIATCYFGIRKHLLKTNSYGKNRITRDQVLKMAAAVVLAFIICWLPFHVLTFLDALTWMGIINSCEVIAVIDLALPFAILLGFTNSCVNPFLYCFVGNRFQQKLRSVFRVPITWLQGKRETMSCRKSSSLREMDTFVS
Nature of the series: Inhibitory concentration that gave 50 percent displacement of specific binding of [3H]AII (2 nM) to Angiotensin II receptor. The class given is protein assay. In short, it runs like this: (§1)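 Rat adrenal cortical microsomes from male Sprague–Dawley rats, resuspended in 50 mM Tris pH 7.2, 5 mM MgCl2, 0.25% BSA. Membranes (0.02–0.03 mg protein) incubated with [3H]AII 2 nM plus varying inhibitor concentrations, 60 min at 25 °C with shaking. Glass-fiber filtration, scintillation counting, duplicates. Nonspecific binding defined with 1 μM unlabeled AII. IC50 taken from linear portion of displacement curve.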
Compound `CCCCc1nc(Cl)c(CC(=O)OC)n1Cc1ccc(NC(=O)c2cc([N+](=O)[O-])cc([N+](=O)[O-])c2O)cc1` gave a half-inhibitory concentration (IC50) of over 30 µM.

`CCCCc1nc(Cl)c(CC(=O)OC)n1Cc1ccc(NC(=O)c2ccccc2NS(C)(=O)=O)cc1` showed an IC50 of 2.3 µM.

In the next series the target is T1, Angiotensin II receptor. Nature of the series: Inhibitory concentration that gave 50 percent displacement of specific binding of [3H]AII (2 nM) to Angiotensin ll receptor. The class given is protein assay. A digest of the protocol: as §1
As to `O=C(O)c1ccccc1C(=O)Nc1ccc(Cn2ccnc2CCc2ccccc2)cc1`, the IC50 is 9.4 µM.

With `CCCCCCc1nccn1Cc1ccc(NC(=O)c2ccccc2C(=O)O)cc1`, the IC50 turned out to be 0.35 µM.

In the case of `CCc1nccn1Cc1ccc(NC(=O)c2ccccc2C(=O)O)cc1`, the IC50 was 8.5 µM.

The compound `CCCCCc1nccn1Cc1ccc(NC(=O)c2ccccc2C(=O)O)cc1` had an IC50 of 0.24 µM.

In turn, `CCCc1nccn1Cc1ccc(NC(=O)c2ccccc2C(=O)O)cc1` displayed a 50% inhibitory concentration (IC50) of 3.7 µM.

Turning to `O=C(O)c1ccccc1C(=O)Nc1ccc(Cn2ccnc2CC2CCCCC2)cc1`, the half-maximal inhibitory concentration (IC50) is 2.8 µM.

In turn, `O=C(O)c1ccccc1C(=O)Nc1ccc(Cn2ccnc2)cc1` returned an IC50 of 100 µM.

Regarding `CCCCc1nccn1Cc1ccc(NC(=O)c2ccccc2C(=O)O)cc1`, the IC50 is 0.62 µM.

In turn, `Cc1nccn1Cc1ccc(NC(=O)c2ccccc2C(=O)O)cc1` showed an IC50 of 100 µM.

`CC(C)c1nccn1Cc1ccc(NC(=O)c2ccccc2C(=O)O)cc1` yielded an IC50 of 12 µM.

Regarding `COc1ccc(Cc2nccn2Cc2ccc(NC(=O)c3ccccc3C(=O)O)cc2)cc1`, the IC50 was 2.5 µM.

`O=C(O)c1ccccc1C(=O)Nc1ccc(Cn2cncc2CO)cc1`: the IC50 was over 100 µM.

Tested on in a further series: not listed separately
Description: Dissociation constant (pKa). In kind it is physicochemical.
Turning to `CCCCc1nc(Cl)c(CC(=O)OC)n1Cc1ccc(NC(=O)c2cc([N+](=O)[O-])cc([N+](=O)[O-])c2O)cc1`, the pKa was 4.3.

The compound `CCCCc1nc(Cl)c(CC(=O)OC)n1Cc1ccc(NC(=O)c2ccccc2NS(C)(=O)=O)cc1` came in with a pKa of 8.9.
